Data: paper PMC4539245 (Nature chemical biology, 2013)
pIC50: −log10 of the molar value.

Legend:
Kv1.5 channels = Kv1.5 channels (Homo sapiens, UniProt P22460); assay type: cell-based
[1] = test system: Kv1.1, Kv1.2, Kv1.5 and Kv1.6 versus Kv2.1, Kv3.1 and Kv4.3; experiment: TEVC in Xenopus oocytes, block of different Kv channels; assay type: cell-based; conditions: 500 nM Psora-4, +40 mV
Method in brief: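 Channels expressed in Xenopus oocytes and recorded by two-electrode voltage clamp in modified ND96 (96 mM NaCl, 4 mM KCl, 5 mM HEPES, pH 7.5). Cells were held at −80 mV and stepped to +40 mV for 2 s every 10 s. Test compound was applied at 500 nM from a 10 mM DMSO stock, and block was analysed at +40 mV.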

Kv2.1 = target: T1, Kv2.1 (Homo sapiens, UniProt Q14721); experiment: TEVC in Xenopus oocytes, Kv2.1 wild type; assay type: cell-based; conditions: read-out: IC50 for Kv2.1
T1 sequence (Q14721 1-858): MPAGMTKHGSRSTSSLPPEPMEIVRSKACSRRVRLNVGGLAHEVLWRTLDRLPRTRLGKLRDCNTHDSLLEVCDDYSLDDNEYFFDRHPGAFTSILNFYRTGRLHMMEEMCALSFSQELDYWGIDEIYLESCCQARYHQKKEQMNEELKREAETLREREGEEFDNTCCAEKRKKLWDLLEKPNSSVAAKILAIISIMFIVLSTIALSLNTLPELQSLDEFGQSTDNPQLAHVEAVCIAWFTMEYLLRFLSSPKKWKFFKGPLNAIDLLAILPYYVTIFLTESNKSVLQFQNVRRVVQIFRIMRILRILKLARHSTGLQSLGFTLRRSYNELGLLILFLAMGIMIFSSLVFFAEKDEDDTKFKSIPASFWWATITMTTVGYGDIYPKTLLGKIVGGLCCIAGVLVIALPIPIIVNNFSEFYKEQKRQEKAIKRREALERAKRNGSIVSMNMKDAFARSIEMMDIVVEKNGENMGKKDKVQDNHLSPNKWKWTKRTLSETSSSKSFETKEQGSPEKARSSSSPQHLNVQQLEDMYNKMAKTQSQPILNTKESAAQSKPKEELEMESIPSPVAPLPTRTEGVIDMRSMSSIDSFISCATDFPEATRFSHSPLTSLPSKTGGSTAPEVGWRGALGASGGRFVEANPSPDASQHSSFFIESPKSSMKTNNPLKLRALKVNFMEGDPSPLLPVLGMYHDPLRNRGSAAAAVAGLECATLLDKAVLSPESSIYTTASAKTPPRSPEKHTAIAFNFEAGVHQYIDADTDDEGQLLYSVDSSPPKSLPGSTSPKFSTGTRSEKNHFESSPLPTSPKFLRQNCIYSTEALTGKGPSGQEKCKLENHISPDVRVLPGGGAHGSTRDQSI
Method in brief: (§1)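 Stage IV–V X. laevis oocytes cultured at 18 °C for 1–13 d in HEPES-buffered saline, pH 7.4, with gentamycine and pyruvate. Two-electrode voltage clamp in modified ND96 (4 mM KCl, pH 7.5). Currents were evoked by 2-s pulses to +40 mV every 10 s from −80 mV. Compound was taken from a 10 mM DMSO stock.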

Kv2.1 SP+CC mutant = experiment: TEVC in Xenopus oocytes, Kv2.1 SP+CC six-fold mutant; assay type: cell-based
Method in brief: as §1

Kv1.5 mutant channels = experiment: TEVC in Xenopus oocytes, Kv1.5 scanning mutants; assay type: cell-based, human
Kv1.5 A503L mutant = experiment: TEVC in Xenopus oocytes, Kv1.5 A503L mutant; assay type: cell-based, human; conditions: versus wild-type Kv1.5
Kv1.3 = conditions: read-out: IC50 for block of Kv1.3; cited from earlier work
Kv1.5 = conditions: read-out: IC50 for block of Kv1.5; cited from earlier work
Kv3.1 = conditions: cited from earlier work

Chain of Kv1.5 channels (P22460 whole entry): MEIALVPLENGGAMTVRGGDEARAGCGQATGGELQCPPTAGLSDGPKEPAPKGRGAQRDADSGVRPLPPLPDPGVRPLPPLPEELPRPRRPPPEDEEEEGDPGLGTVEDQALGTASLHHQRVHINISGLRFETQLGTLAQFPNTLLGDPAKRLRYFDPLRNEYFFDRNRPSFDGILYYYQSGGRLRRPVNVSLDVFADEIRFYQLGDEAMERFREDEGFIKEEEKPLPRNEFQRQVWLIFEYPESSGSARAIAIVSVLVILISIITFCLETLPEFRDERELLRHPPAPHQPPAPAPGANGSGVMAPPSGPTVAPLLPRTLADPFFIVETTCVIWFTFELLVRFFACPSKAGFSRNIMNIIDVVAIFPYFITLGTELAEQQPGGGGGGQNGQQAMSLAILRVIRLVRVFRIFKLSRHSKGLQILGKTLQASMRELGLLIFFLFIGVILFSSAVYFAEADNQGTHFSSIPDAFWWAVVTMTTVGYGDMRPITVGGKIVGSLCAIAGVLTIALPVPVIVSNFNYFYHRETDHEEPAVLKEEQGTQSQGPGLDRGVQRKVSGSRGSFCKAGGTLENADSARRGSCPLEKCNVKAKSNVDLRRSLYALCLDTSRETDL

CC[N+](CC)(CC)CC [TEA, tetraethyl-ammonium]
effect on inhibition by 100 nM Psora-4 (Kv1.5 channels): prevented the otherwise complete inhibition
effect on kinetics of Psora-4 block (Kv1.5 channels): slowed the kinetics of block

O=c1ccc2c(OCCCCc3ccccc3)c3ccoc3cc2o1 [Psora-4]
sensitivity of Kv1 subfamily members versus Kv2.1, Kv3.1 and Kv4.3 [1]: much more sensitive
pIC50 (Kv2.1): ~5.41
pIC50 (Kv2.1 SP+CC mutant; read-out: IC50 for Kv2.1 SP+CC, six-fold mutant): 6.24
increase of IC50 by S4, S4-S5 linker and S5 mutations (Kv1.5 mutant channels; side-pocket hits versus wild-type Kv1.5): up to 276 fold
increase of IC50 for A503L mutant (Kv1.5 A503L mutant): ~100 fold
block of other K+ channels including Kv3.1 (Kv3.1): micromolar range

CCCCC[N+](CCCCC)(CCCCC)CCCCC [TPA, tetrapentyl-ammonium]
competition with Psora-4 in the central cavity (Kv1.5 channels; TPA pre-applied, same conditions as TEA): no apparent competition

CCCCN1CCCCC1C(=O)Nc1c(C)cccc1C (centres unmarked) [bupivacaine]
inhibition of S4 and S4-S5 linker mutants (Kv1.5 mutant channels; control pore blocker, side-pocket mutants): None of the mutations in the S4 segment or the S4–S5 linker reduced bupivacaine inhibition
